Test results from ChEMBL document CHEMBL2407079, “Potent DGAT1 Inhibitors in the Benzimidazole Class with a Pyridyl-oxy-cyclohexanecarboxylic Acid Moiety” (ACS Med Chem Lett, 2013).

Legend:
[1] = target: T1, Diacylglycerol O-acyltransferase 1 (Homo sapiens, UniProt O75907); experiment: Inhibition of human DGAT1
T1 sequence (O75907 whole entry): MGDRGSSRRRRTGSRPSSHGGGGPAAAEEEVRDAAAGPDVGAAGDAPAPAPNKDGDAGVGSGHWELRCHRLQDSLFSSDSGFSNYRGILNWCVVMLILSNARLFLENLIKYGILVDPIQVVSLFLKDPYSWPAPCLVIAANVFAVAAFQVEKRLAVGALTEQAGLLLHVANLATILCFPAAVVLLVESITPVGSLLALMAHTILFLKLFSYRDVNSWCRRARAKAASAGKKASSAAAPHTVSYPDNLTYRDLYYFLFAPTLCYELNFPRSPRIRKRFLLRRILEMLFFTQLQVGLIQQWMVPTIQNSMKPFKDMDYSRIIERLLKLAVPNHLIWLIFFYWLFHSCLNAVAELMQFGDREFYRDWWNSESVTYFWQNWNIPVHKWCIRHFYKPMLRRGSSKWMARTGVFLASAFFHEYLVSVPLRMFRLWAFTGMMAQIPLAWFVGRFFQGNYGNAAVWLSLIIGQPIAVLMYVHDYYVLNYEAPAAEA

[2] = Lipophilicity, log D of the compound by HPLC analysis; type: physicochemical
[3] = target: T2, Diacylglycerol O-acyltransferase 1 (Mus musculus, UniProt Q9Z2A7); experiment: Inhibition of mouse DGAT1
T2 sequence (Q9Z2A7 whole entry): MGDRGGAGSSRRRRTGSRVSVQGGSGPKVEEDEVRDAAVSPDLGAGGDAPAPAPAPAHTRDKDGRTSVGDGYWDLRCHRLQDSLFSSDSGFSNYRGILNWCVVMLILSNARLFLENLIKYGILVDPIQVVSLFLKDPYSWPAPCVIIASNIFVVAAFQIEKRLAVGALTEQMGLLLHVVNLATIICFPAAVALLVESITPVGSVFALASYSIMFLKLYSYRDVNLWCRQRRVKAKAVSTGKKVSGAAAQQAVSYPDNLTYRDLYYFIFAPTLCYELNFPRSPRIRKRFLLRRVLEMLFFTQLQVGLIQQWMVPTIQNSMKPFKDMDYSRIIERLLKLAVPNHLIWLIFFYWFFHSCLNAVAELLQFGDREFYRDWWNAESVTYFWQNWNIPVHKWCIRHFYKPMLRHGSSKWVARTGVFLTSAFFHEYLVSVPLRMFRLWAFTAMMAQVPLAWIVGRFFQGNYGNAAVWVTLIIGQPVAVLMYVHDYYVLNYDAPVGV

[4] = test system: Mus musculus; experiment: Reduction in triglyceride excursion in mouse at 10 mg/kg, po measured at 18 hrs by lipid tolerance test; type: functional; set-up: scale not given: the % may be the effect or the level left
In short: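 Mouse lipid tolerance test. Oral dose of 10 mg/kg as a suspension in 0.5% methylcellulose; triglyceride reduction read at 18 h.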

[5] = Ratio of drug uptake in ileum to blood of mouse at 3 mg/kg, po at 2 to 25 hrs; type: ADME, organism-based; set-up: dose 3 mg/kg, route oral
In short: (§1)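 Mice dosed orally at 3 mg/kg within a repeat lipid tolerance test. Drug levels (μM) measured in blood and in intestinal segments (duodenum, jejunum, ileum) at 2, 5 and 25 h after dosing. Tissue-to-blood ratio taken from the segment and blood concentrations at each time point.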

[6] = Biodistribution in mouse ileum at 3 mg/kg, po at 5 hrs; type: ADME, organism-based; set-up: dose 3 mg/kg, route oral; conditions: read-out: Drug uptake
In short: (§2)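 Mice, single oral dose of 3 mg/kg. Drug concentration (μM) determined in blood and in duodenum, jejunum and ileum segments at 2, 5 and 25 h.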

[7] = Ratio of drug uptake in jejunum to blood of mouse at 3 mg/kg, po at 2 to 25 hrs; type: ADME, organism-based; set-up: dose 3 mg/kg, route oral; in short: as §1
[8] = Biodistribution in mouse duodenum at 3 mg/kg, po at 5 hrs; type: ADME, organism-based; set-up: dose 3 mg/kg, route oral; conditions: read-out: Drug uptake; in short: as §2
[9] = Biodistribution in mouse blood at 3 mg/kg, po at 5 hrs; type: ADME, organism-based; set-up: dose 3 mg/kg, route oral; conditions: whole blood, read-out: Drug uptake; in short: as §2
[10] = Biodistribution in mouse jejunum at 3 mg/kg, po at 25 hrs; type: ADME, organism-based; set-up: dose 3 mg/kg, route oral; conditions: read-out: Drug uptake; in short: as §2
[11] = Biodistribution in mouse ileum at 3 mg/kg, po at 2 hrs; type: ADME, organism-based; set-up: dose 3 mg/kg, route oral; conditions: read-out: Drug uptake; in short: as §2
[12] = Biodistribution in mouse duodenum at 3 mg/kg, po at 2 hrs; type: ADME, organism-based; set-up: dose 3 mg/kg, route oral; conditions: read-out: Drug uptake; in short: as §2
[13] = test system: Mus musculus; experiment: Reduction in triglyceride excursion in mouse at 3 mg/kg, po by lipid tolerance test; type: functional; set-up: scale not given: the % may be the effect or the level left
[14] = Biodistribution in mouse ileum at 3 mg/kg, po at 25 hrs; type: ADME, organism-based; set-up: dose 3 mg/kg, route oral; conditions: read-out: Drug uptake; in short: as §2
[15] = Ratio of drug uptake in duodenum to blood of mouse at 3 mg/kg, po at 2 to 25 hrs; type: ADME, organism-based; set-up: dose 3 mg/kg, route oral; in short: as §1
[16] = Biodistribution in mouse blood at 3 mg/kg, po at 2 hrs; type: ADME, organism-based; set-up: dose 3 mg/kg, route oral; conditions: whole blood, read-out: Drug uptake; in short: as §2
[17] = Biodistribution in mouse jejunum at 3 mg/kg, po at 2 hrs; type: ADME, organism-based; set-up: dose 3 mg/kg, route oral; conditions: read-out: Drug uptake; in short: as §2
[18] = Biodistribution in mouse duodenum at 3 mg/kg, po at 25 hrs; type: ADME, organism-based; set-up: dose 3 mg/kg, route oral; conditions: read-out: Drug uptake; in short: as §2
[19] = Biodistribution in mouse jejunum at 3 mg/kg, po at 5 hrs; type: ADME, organism-based; set-up: dose 3 mg/kg, route oral; conditions: read-out: Drug uptake; in short: as §2
[20] = Biodistribution in mouse blood at 3 mg/kg, po at 25 hrs; type: ADME, organism-based; set-up: dose 3 mg/kg, route oral; conditions: whole blood, read-out: Drug uptake; in short: as §2

Row | IC50 [1] [nM] | logD [2] | IC50 [3] [nM] | SMILES | Activity [4] [%] | also measured
1 | 2 | 1.43 | 4.2 | O=C(O)[C@H]1CC[C@H](Oc2ccc(-c3ccc(-c4nc5cc(Cl)ccc5[nH]4)cn3)cn2)CC1 | 83 | –
2 | 3.9 | – | 4.6 | O=C(O)[C@H]1CC[C@@H](Oc2ccc(-c3ccc(-c4nc5ccc(OC(F)(F)F)cc5[nH]4)cn3)cn2)CC1 | – | –
3 | 3 | 1.72 | 4.4 | O=C(O)[C@H]1CC[C@H](Oc2ccc(-c3ccc(-c4nc5cc(C(F)(F)F)ccc5[nH]4)cn3)cn2)CC1 | 84 | –
4 | 1.7 | 1.62 | 2.2 | O=C(O)[C@H]1CC[C@@H](Oc2ccc(-c3ccc(-c4nc5cc(C(F)(F)F)ccc5[nH]4)cn3)cn2)CC1 | 84 | –

Further lines, the compound ahead of its results:

Row | SMILES | IC50 [1] [nM] | logD [2] | IC50 [3] [nM] | Activity [4] [%] | also measured
5 | CS(=O)(=O)c1ccc2nc(-c3ccc(-c4ccc(O[C@H]5CC[C@H](C(=O)O)CC5)nc4)nc3)[nH]c2c1 | 137 | – | 727 | – | –
6 | COc1ccc2[nH]c(-c3ccc(-c4ccc(O[C@H]5CC[C@@H](C(=O)O)CC5)nc4)nc3)nc2n1 | 11 | – | – | – | –
7 | O=C(O)[C@H]1CC[C@H](Oc2ccc(-c3ccc(-c4nc5ccccc5[nH]4)cn3)cn2)CC1 | 5.3 | – | 12 | – | –
8 | N#Cc1ccc2nc(-c3ccc(-c4ccc(O[C@H]5CC[C@@H](C(=O)O)CC5)nc4)nc3)[nH]c2c1 | 3.2 | – | 36 | – | –
9 | O=C(O)[C@H]1CC[C@@H](Oc2ccc(-c3ccc(-c4nc5ccccc5[nH]4)cn3)cn2)CC1 | 4 | – | 8.1 | – | Kp [5]: > 30; concentration at 5 h [6]: 1720 nM; Kp [7]: > 30; concentration at 5 h [8]: 8760 nM; concentration at 5 h [9]: 51 nM; concentration at 25 h [10]: 3060 nM; concentration at 2 h [11]: 3890 nM; concentration at 2 h [12]: 8320 nM; Activity [13]: 95%; concentration at 25 h [14]: 620 nM; Kp [15]: > 30; concentration at 2 h [16]: 114 nM; concentration at 2 h [17]: 5510 nM; concentration at 25 h [18]: 1760 nM; concentration at 5 h [19]: 6010 nM; concentration at 25 h [20]: 10 nM
10 | O=C(O)[C@H]1CC[C@@H](Oc2ccc(-c3ccc(-c4nc5cc(F)c(F)cc5[nH]4)cn3)cn2)CC1 | 1.4 | 1.28 | 3.4 | – | –
